From PubChem BioAssay
An excerpt weighted towards active compounds, which were near 9.4% of everything screened.
L major viab – Leishmania major promastigote growth inhibition | Leishmania major promastigotes, resazurin fluorescence viability | inhibition, % at 10 µM | hit rate 9% among 200,000; in the data active means inhibition above about 50%;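 further: promastigotes grown with compound for 44 hours at 28 °C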
Beta apoptosis – beta cell apoptosis inhibition. protection from apoptosis, % (no concentration beside the values). hit rate 0.8% among 300,000. INS-1E cytokine-induced death, ATP luminescence, 48 h; percent of positive-control rescue, neutral wells zero;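 active means Every replicate reaches about 75%, or at least half do and their mean reaches it too, limit read from the data; inconclusive means At least half of replicates reach the limit but their mean does not; inactive means Under half of replicates reach the limit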;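 further: higher means more ATP so stronger rescue from cytokine killing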
SKKanGAS inh – inhibitors of SKKanGAS S. pyogenes growth in kanamycin (SK-promoter or general growth effect); BacTiter-Glo, 6 h; inhibition, % at 7.5 µM; hit rate 1.3% among 300,000; AID 1662;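 active means mean replicate score, as percent of positive control median, at least 50; inconclusive means mean below 50 but one replicate at or above 50; inactive means mean and every replicate below 50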;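 further: strain carries kanamycin resistance gene driven by streptokinase promoter and grows in 40 µg/ml kanamycin; loss of luminescence reflects streptokinase promoter inhibition or plain growth inhibition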
CSC inhib – blocks cancer stem cells | inhibition, % at 7.5 µM | hit rate 1.1% among 300,000 | cancer stem cell-like cells viability, luminescence | AID 2717; in the data active means inhibition above about 75%; inconclusive means no clear call, values can overlap the other calls; tested in HMLE shEcad cells
T cruzi inh – T. cruzi replication inhibition | T. cruzi beta-gal in NIH3T3, luminescence, 90 h | inhibition, % (test concentration not listed) | hit rate 1.4% among 300,000;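 active means mean inhibition across valid replicates above about 55%, limit read from the data; inconclusive means mean below that limit but half or more replicates reach it; inactive means mean below it, under half of replicates reach it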;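 further: signal also drops with host cell toxicity which is not excluded here; higher percent means less beta-gal luminescence so fewer parasites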
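Read-out: Parasite load inhibition, % | Test system: Mouse NIH/3T3 fibroblasts infected with β-gal-expressing T. cruzi Tulahuen C4 | Amount: 5,000 cells/well | Medium: DMEM, 2% fetal bovine serum | Signal: GalScreen β-gal luminescence, detergent lysis, 60 min | Timing: 3 h attach, ≥90 h co-culture | Also added: Tulahuen C4 trypomastigotes, 5000/well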
Mdm2-MdmX inh – inhibitors of human Mdm2/MdmX interaction; AID 485346; hit rate 3% among 330,000; SaOS-2 split-luciferase Mdm2/MdmX complementation, luminescence; inhibition, % at 8 µM; O15151+Q00987;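 active means inhibition of at least 50% at 8 µM in the primary screen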
Target sequence (O15151 whole entry, looked up): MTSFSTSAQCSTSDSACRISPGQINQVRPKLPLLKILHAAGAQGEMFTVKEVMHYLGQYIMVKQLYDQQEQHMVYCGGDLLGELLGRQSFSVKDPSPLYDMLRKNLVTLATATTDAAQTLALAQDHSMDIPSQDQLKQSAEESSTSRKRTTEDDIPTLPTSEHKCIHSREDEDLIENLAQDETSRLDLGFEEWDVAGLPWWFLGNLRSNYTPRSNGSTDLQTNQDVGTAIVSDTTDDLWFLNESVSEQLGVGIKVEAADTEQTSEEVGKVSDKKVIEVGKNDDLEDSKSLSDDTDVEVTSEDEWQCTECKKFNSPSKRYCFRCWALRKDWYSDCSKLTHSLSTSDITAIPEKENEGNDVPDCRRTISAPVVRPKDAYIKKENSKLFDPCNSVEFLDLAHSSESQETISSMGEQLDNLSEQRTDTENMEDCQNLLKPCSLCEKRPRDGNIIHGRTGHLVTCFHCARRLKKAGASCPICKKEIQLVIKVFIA
Target sequence (Q00987 whole entry, looked up): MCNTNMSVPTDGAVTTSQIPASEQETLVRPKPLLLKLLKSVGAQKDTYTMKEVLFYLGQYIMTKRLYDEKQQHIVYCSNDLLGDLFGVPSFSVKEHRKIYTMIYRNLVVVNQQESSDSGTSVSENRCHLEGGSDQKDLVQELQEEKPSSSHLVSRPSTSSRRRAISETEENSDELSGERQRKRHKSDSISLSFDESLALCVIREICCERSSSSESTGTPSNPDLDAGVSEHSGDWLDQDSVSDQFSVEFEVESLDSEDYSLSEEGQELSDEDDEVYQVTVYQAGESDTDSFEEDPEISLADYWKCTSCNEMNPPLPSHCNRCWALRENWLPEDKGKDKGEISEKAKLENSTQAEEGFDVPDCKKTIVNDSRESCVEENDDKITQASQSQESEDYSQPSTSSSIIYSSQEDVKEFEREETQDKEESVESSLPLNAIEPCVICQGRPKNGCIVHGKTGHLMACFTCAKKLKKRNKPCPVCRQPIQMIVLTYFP
A number is an active result; 0 = inactive; ? = inconclusive; - = no result shown.

SMILES	L major viab	Beta apoptosis	SKKanGAS inh	CSC inhib	T cruzi inh	Mdm2-MdmX inh
COc1ccccc1-c1ccc(SCc2cccc(C)c2)nn1	99	0	0	0	0	0
Cc1ccc(S(=O)(=O)N2CCN(C(=O)c3c(C)nn(-c4ccccc4)c3Cl)CC2)cc1	0	-	0	-	0	0
CN(C)S(=O)(=O)c1ccc(NC(=O)CCNC(=O)c2ccco2)cc1	-	0	0	0	0	0
c1ccc(C(c2c[nH]c3ccccc23)c2c[nH]c3ccccc23)nc1	0	0	76	0	0	0
Cc1nc(-c2ccccc2)nc2n[nH]c(N)c12	-	0	0	0	0	0
O=C(NCc1nc2ccccc2[nH]1)c1ccc([N+](=O)[O-])cc1	0	0	0	0	0	0
CCN(CC)N=Nc1ccc(C(=O)O)cc1	68.6	0	0	0	0	0
COCCNC(=O)/C(C#N)=C1\N=C(NC(=O)c2cccs2)c2ccccc21	-	0	0	0	0	0
CCn1cc(C(=O)NC2CCC(C)CC2)c(=O)c2cc(S(=O)(=O)N3CCCCC3)ccc21 (stereo not given)	76.1	0	-	-	-	0
COc1ccc(-n2cnnc2SCC(=O)Nc2cc(S(=O)(=O)N3CCCCC3)ccc2C)cc1	67	0	0	0	0	0
CCn1ccnc1CN(C)Cc1cn(-c2cccc(C)c2)nc1-c1cccc(F)c1	99	0	0	0	55	0
CCCCCCSc1ccc([C@H]2N[C@@](Cc3ccccc3)(C(=O)OC)[C@H]3C(=O)N(C)C(=O)[C@@H]23)cc1OC	-	-	0	0	0	0
O=C(NCCS(=O)(=O)NCCCc1ccccc1)c1ccccc1	-	0	0	0	0	0
O=C(NNC(=O)c1cc(O)c(O)c(O)c1)NC1CCCCC1	92	0	0	0	0	0
CCN(CC)S(=O)(=O)c1cccc(NC(=O)CNc2cccc(S(=O)(=O)N3CCCC3)c2)c1	-	112	0	0	0	0
CC(CCC(=O)O)C1CC[C@@]2(C)C3C(=O)CC4C(C)(C)C(O)CC[C@]4(C)C3C(=O)C[C@]12C (stereo not given in full)	-	0	0	0	0	0
O=C(Nc1ccc(Cl)cc1)c1cc(Br)ccc1OCC(=O)N1CCOCC1	-	-	0	0	0	0
COc1cccc(NC(=O)CN(C)C(=O)c2cc3c(s2)CCCCC3)c1	-	0	-	0	-	0
CC(C)C(c1nnnn1CC1CCCO1)N1CCN(Cc2ccc3c(c2)OCO3)CC1 (stereo not given)	83.3	0	0	-	0	0
COCCCNC(=O)c1cc(OC)c(OC)c(OC)c1	0	0	0	0	0	0
Cn1cc([C@@H]2C[C@H]3CN(Cc4cccc(Cl)c4)C(=O)[C@]34CCCN24)c2ccccc21	0	0	0	0	0	0
COc1cc(C(C[N+](=O)[O-])c2c(C)[nH]c3ccccc23)ccc1O (stereo not given)	0	0	0	0	0	0
CCn1c(CNC(=O)c2ccco2)nnc1SCC(=O)Nc1ccccc1Cl	-	0	0	-	0	0
Cc1cc(C(=O)COC(=O)c2ccc([N+](=O)[O-])o2)c(C)n1CC1CCCO1 (stereo not given)	82	0	0	0	0	0
CCOc1ccc(C(=O)CC(=O)C(=O)NCCc2ccc(OC)c(OC)c2)cc1	60	0	0	0	0	0
SMILES	L major viab	Beta apoptosis	SKKanGAS inh	CSC inhib	T cruzi inh	Mdm2-MdmX inh
COc1ccccc1OCCOCCN1CCCC1	-	0	0	0	0	0
Cc1ccc2c(C)c(C(=O)N(Cc3ccc(N(C)C)cc3)C3CCS(=O)(=O)C3)oc2c1 (stereo not given)	-	0	0	-	0	0
Cn1c(=O)c2c(nc(NN=C3CCCC3)n2C)n(C)c1=O	-	0	0	0	0	0
CCN1/C(=C2/SC(=S)NC2=O)Sc2ccccc21	76.5	0	0	0	0	0
CCc1ccc2[nH]c(=O)c(CN(Cc3ccccc3)C(=O)Nc3ccccc3OC)cc2c1	64	0	0	0	66	0
Cc1ccc(S(=O)(=O)N(C)C)cc1NC(=O)CCCNC(=O)c1ccc(Cl)cc1	-	0	0	0	0	0
Cc1nn2c(CN(C(=O)COc3ccccc3)c3ccccc3)nnc2c2ccccc12	81	0	0	0	0	0
COc1ccc(-c2cc(C3CCN(Cc4ccc([N+](=O)[O-])cc4)CC3)[nH]n2)cc1	56	0	0	0	85	0
CCn1c(C(=O)N2CCCC(C(=O)NCCc3ccc(C)cc3)C2)cc2sccc21 (stereo not given)	0	0	-	0	-	0
C[C@H](NC(=O)N1CCn2c1nc1ccccc12)C(=O)NCc1ccc(F)cc1	-	0	0	0	0	0
O=C(c1ccc(CN2CCc3ccccc3C2)cc1)N1CCCCC1	63	0	0	0	0	0
CCOC(=O)c1oc2c(c1C)/C(=N/O)CCC2	0	0	0	0	0	0
Cn1c2ccccc2c(=O)c2c(=O)n(-c3ccccc3)c(C3CCCCC3)nc21	65	0	0	0	0	0
Cc1cc(OCCOCCN2CCCC2)ccc1C(C)C	100	0	0	0	57	0
COC(=O)c1cc(OC)c(OC)cc1NC(=S)N1CCN(C)CC1	0	0	0	0	0	0
Cc1cccc(C)c1NC(=O)/C(=C/c1ccco1)c1ccccc1	0	0	0	0	0	0
O=C(/C=C/c1cccc(OCc2ccccc2)c1)c1cccnc1	99.7	0	0	0	0	0
Cc1nn(-c2cc(N3CCOCC3)ccc2[N+](=O)[O-])c(=O)c2ccccc12	0	0	0	0	0	0
COc1ccc(OC)c(CNc2nc3ccccc3n2CCN2CCCCC2)c1	67.4	0	0	0	0	0
CCOc1ccc(CCNC(=O)COC(=O)c2ccc(OC)c(OC)c2OC)cc1OCC	65.7	0	0	0	0	0
O=c1c2c(nc3cc(-c4ccccc4)[nH]n13)CCC2	0	0	0	0	0	0
O=C(/C(N=Nc1cccc(C(F)(F)F)c1)=C(/O)c1cccs1)C(F)(F)F	-	0	0	140	0	0
COc1ccc(-c2c3c(cc4ncn(Cc5ccccc5)c24)COC3=O)cc1	-	0	-	0	-	0
CC(C)Oc1ccc(OCCCN2CCCCCC2)cc1	100	0	0	0	0	0
CC1CC(C)C[N+](=C2C=C(N3CCCC3)CC(C)(C)C2)C1 (stereo not given)	100	-	0	-	59	-
SMILES	L major viab	Beta apoptosis	SKKanGAS inh	CSC inhib	T cruzi inh	Mdm2-MdmX inh
CCCCN(C(=O)C1CC(=O)N(Cc2ccc(C)cc2)C1)c1c(N)n(CCCC)c(=O)[nH]c1=O (stereo not given)	-	0	0	0	0	0
Cc1ccc(OCCCCN(C)Cc2ccccc2)c(Br)c1	90.5	0	0	94.3	0	0
Cc1cc(C)n(-c2nc(C)nc(NCc3ccccc3)n2)n1	59.3	0	58.0	0	0	0
O=C(NC1CCCC1)C(c1ccccc1)N(Cc1cccnc1)C(=O)Cc1cccs1 (stereo not given)	0	0	0	0	67	0
CC(C)(C)NC(=O)COc1ccc(CNCc2cccs2)cc1	77	0	0	0	0	0
O=C(c1ccc2ccccc2c1)N1CCN(Cc2ccccc2)CC1	-	0	0	0	0	0
O=C(Nc1ccc(NC(=O)C2CCCCC2)nc1)c1ccco1	86.4	0	0	0	0	0
